In ChEMBL document CHEMBL1154307, “Eucalmaidins A-E, (+)-oleuropeic acid derivatives from the fresh leaves of Eucalyptus maideni” (J Nat Prod, 2009):
The source made the active and inactive calls. The calls are words filed in the database; no cut-off is given here.

How the values were obtained:
Human alphaherpesvirus 1 = test: Antiviral activity against HSV1 infected in african green monkey Vero cells assessed as inhibition of virus-induced cytopathic effect after 3 days by crystal violet staining; assay type: functional
How it was run: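 Vero cells grown 24 h in 24-well plates, then infected with 30 PFU HSV-1 together with serial sample dilutions in DMEM containing 2% FBS, adjusted to pH 7.2 with NaHCO3 and Hepes. Overlay medium held 1% methylcellulose. After 3 days, cells were fixed with formalin, stained with crystal violet, and plaques counted. The concentration giving 100% plaque reduction versus untreated infected control was read from graphic plots.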

[1] = Cytotoxicity against african green monkey Vero cells after 3 days by MTT assay; assay type: cell-based; conditions: chlorocebus sabaeus, read-out: MNCC
How it was run: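 Confluent Vero monolayers were exposed in triplicate to serial sample dilutions in DMEM with 2% FBS (pH 7.2) for 3 days. MTT was then added for 4 h and the formazan dissolved in DMSO. OD was read at 540 and 630 nm against untreated control. The maximal noncytotoxic concentration was taken as the highest concentration showing no cytotoxic effect.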

## CC(C)(O)C1CC=C(C(=O)O)CC1 (racemic)
Human alphaherpesvirus 1
  inhibition: inactive
[1]
  MNTC at 72 h: > 1090 µM

## COc1cc([C@@H]2c3cc(O)c(OC)cc3C[C@H](CO)[C@H]2CO[C@@H]2O[C@H](CO)[C@@H](O)[C@H](O)[C@H]2O)ccc1O
Human alphaherpesvirus 1
  inhibition: inactive
[1]
  MNTC at 72 h: 380 µM

## COc1cc(C(=O)O)cc(OC)c1O[C@@H]1O[C@H](COC(=O)C2=CC[C@H](C(C)(C)O)CC2)[C@@H](O)[C@H](O)[C@H]1O [EUCALMAIDIN C]
Human alphaherpesvirus 1
  inhibition: inactive
[1]
  MNTC at 72 h: 380 µM

## CC1(O)CC(=O)c2c(O)cc(O[C@@H]3O[C@H](COC(=O)C4=CC[C@H](C(C)(C)O)CC4)[C@@H](O)[C@H](O)[C@H]3O)cc2O1 (stereo partly specified) [CYPELLOCARPIN B]
Human alphaherpesvirus 1
  inhibition: inactive
[1]
  MNTC at 72 h: 20 µM

## CC(C)(O)[C@H]1CC=C(C(=O)OC[C@H]2O[C@@H](Oc3cc(C(=O)O)cc(O)c3O)[C@H](O)[C@@H](O)[C@@H]2O)CC1 [CYPELLOCARPIN A]
Human alphaherpesvirus 1
  inhibition: inactive
[1]
  MNTC at 72 h: 30 µM

## Nc1nc2c(ncn2COCCO)c(=O)[nH]1 [ACYCLOVIR]
Human alphaherpesvirus 1
  Concentration giving 100% plaque reduction (IC100): 0.0043 mM

## CC(C)(O)[C@H]1CC=C(C(=O)OC[C@H]2O[C@@H](Oc3c(O)cc(C(=O)O)cc3O)[C@H](O)[C@@H](O)[C@@H]2O)CC1 [EUCALMAIDIN B]
Human alphaherpesvirus 1
  inhibition: inactive
[1]
  MNTC at 72 h: 400 µM

## Cc1cc(=O)c2c(O)cc(O[C@@H]3O[C@H](COC(=O)C4=CC[C@H](C(C)(C)O)CC4)[C@@H](O)[C@H](O)[C@H]3O)cc2o1 [CYPELLOCARPA C]
Human alphaherpesvirus 1
  inhibition: inactive
[1]
  MNTC at 72 h: > 380 µM

## C[C@@H]1O[C@@H](Oc2c(-c3ccc(O)c(O)c3)oc3cc(O)cc(O)c3c2=O)[C@H](O)[C@H](O)[C@H]1O [QUERCITRIN]
Human alphaherpesvirus 1
  inhibition: inactive
[1]
  MNTC at 72 h: 10 µM

## CC(C)(O)[C@H]1CC=C(C(=O)OC[C@H]2O[C@@H](O)[C@H](O)[C@@H](O)[C@@H]2O)CC1 [EUCALMAIDIN A]
Human alphaherpesvirus 1
  inhibition: inactive
[1]
  MNTC at 72 h: > 580 µM

## O=c1c(O)c(-c2ccc(O)c(O)c2)oc2cc(O)cc(O)c12 [QUERCETIN]
Human alphaherpesvirus 1
  Concentration giving 100% plaque reduction (IC100): 0.33 mM
[1]
  MNTC at 72 h: < 20 µM
